ChEMBL document CHEMBL5154639, “Anti-schistosomal activities of quinoxaline-containing compounds: From hit identification to lead optimisation” (Eur J Med Chem, 2021)
Blank lines part the entries; values can stand above or below the compound they belong to. Active and inactive are the calls of the source.

How the values were obtained:
Schistosoma mansoni [1] = experiment: Antischistosomal activity against Schistosoma mansoni Puerto-Rican schistosomula assessed as inhibition of parasite motility measured after 72 hrs; assay type: functional, organism-based
Procedure, shortened: (§1)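 Mechanically transformed schistosomula, 120 per well, incubated with compound at 37°C, 5% CO2 for 72 h, at single concentrations (10, 50 µM) or two-fold titrations (0.313–10 µM). Controls were auranofin 10 µM and 0.625% DMSO. Motility and phenotype were scored by automated high-content imaging, and EC50 was taken from two or three replicate titrations.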

Schistosoma mansoni [2] = experiment: Antischistosomal activity against Schistosoma mansoni Puerto-Rican schistosomula assessed as phenotypic changes measured after 72 hrs; assay type: functional, organism-based; procedure, shortened: as §1
Schistosoma mansoni [3] = experiment: Antischistosomal activity against adult stage of Schistosoma mansoni assessed as inhibition of parasite motility measured after 72 hrs; assay type: functional, organism-based
Procedure, shortened: (§2)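 7-week adult worm pairs, 1–3 pairs per well in duplicate, in DMEM with 10% FCS, L-glutamine and antibiotics, incubated 72 h at 37°C, 5% CO2. Concentrations were 0.78–50 µM in 0.5% DMSO, with some titrations at 0.0095–10 or 0.0095–5 µM. Controls were 0.5% DMSO and praziquantel 10 µM. Motility was measured by digital image analysis, and eggs were collected, formalin-fixed and counted.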

[4] = Cytotoxicity against human HepG2 cells assessed as reduction in cell viability incubated for 24 hrs by MTT assay; assay type: toxicity, cell-based
Procedure, shortened: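 HepG2 seeded at 2×10^4 cells/well, then after 24 h exposed to 1–200 µM (seven concentrations) for 24 h at 37°C. Controls were 1.25% DMSO and 1% Triton X-100. MTT absorbance was read at 570 nm. Triplicates in three experiments; CC50 by non-linear regression of normalized log-dose curves.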

[5] = Cytotoxicity against human HepG2 cells assessed as reduction in cell viability incubated for 72 hrs by MTT assay; assay type: toxicity, cell-based
[6] = Selectivity index, ratio of CC50 for human HepG2 cells measured after 72 hrs to EC50 for antischistosomal activity against Schistosoma mansoni Puerto-Rican schistosomula measured after 72 hrs; assay type: toxicity; conditions: read-out: Ratio CC50/EC50
[7] = Selectivity index, ratio of CC50 for human HepG2 cells measured after 72 hrs to EC50 for antischistosomal activity against adult stage of Schistosoma mansoni measured after 72 hrs; assay type: toxicity; conditions: read-out: Ratio CC50/EC50
Schistosoma mansoni [8] = experiment: Antischistosomal activity against adult stage of Schistosoma mansoni assessed as cessation of worm motility at 6.25 to 12.5 uM measured after 72 hrs; assay type: functional, organism-based; conditions: dose 6.25-12.5 µM; procedure, shortened: as §2
Schistosoma mansoni [9] = experiment: Antischistosomal activity against adult stage of Schistosoma mansoni assessed as cessation of worm motility at 0.0095 to 10 uM measured after 72 hrs; assay type: functional, organism-based; conditions: dose 0.0095-10 µM; procedure, shortened: as §2
[10] = Genotoxicity against human TK6 cells assessed as […] in micronuclei formation at 0.5 to 2 uM measured after 24 hrs; assay type: toxicity, cell-based; conditions: tk6, 24 h, dose 0.5-2 µM
Procedure, shortened: (§3)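 TK6 cells, about 2×10^5/ml in RPMI with 10% horse serum, treated 24 h without recovery at 0.5, 2 and 4 µM. Controls were 1% DMSO, MMS 45.4 µM and carbendazim 8.4 µM. Cells were fixed, permeabilized and stained for γH2AX, p53 and DRAQ5, then imaged by flow cytometry. Micronuclei were scored by neural network as %MNi in mononucleated cells. Biomarkers were expressed as fold change, with 1.5-fold as cut-off. Three experiments.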

TK6 [11] = experiment: Induction of cell cycle arrest in human TK6 cells assessed as accumulation of cells at G2/M phase at 2 to 4 uM; assay type: toxicity, cell-based; conditions: tk6, 4 µM, dose 2-4 µM
[12] = Genotoxicity against human TK6 cells assessed as induction of DNA damage by measuring gammaH2AX level at 0.5 to 4 uM measured after 24 hrs; assay type: toxicity, cell-based; conditions: tk6, 24 h, dose 0.5-4 µM; procedure, shortened: as §3
[13] = Genotoxicity against human TK6 cells assessed as induction of DNA damage by measuring nuclear p53 content at 0.5 to 4 uM measured after 24 hrs; assay type: toxicity, cell-based; conditions: tk6, 24 h, dose 0.5-4 µM; procedure, shortened: as §3
Schistosoma mansoni [14] = experiment: Antischistosomal activity against juvenile stage of Schistosoma mansoni assessed as parasite death at 1.25 to 10 uM measured after 72 hrs by PI staining based analysis; assay type: functional, organism-based; conditions: dose 1.25-10 µM
Procedure, shortened: (§4)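 Juvenile worms, 20–25 per well, exposed to 10–0.156 µM for 72 h at 37°C, 5% CO2. Controls were 1.25% DMSO, and PZQ and AUR at 15 µM. Motility and phenotype were scored on an adapted WHO-TDR 0–4 scale. Viability was measured by 15 min staining with 2 µg/ml propidium iodide, imaged, and reported as the percentage of PI-positive worms per well.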

Schistosoma mansoni [15] = experiment: Antischistosomal activity against adult stage of Schistosoma mansoni assessed as inhibition of oviposition at 0.0095 to 10 uM measured after 72 hrs; assay type: functional, organism-based; conditions: dose 0.0095-10 µM; procedure, shortened: as §2
Schistosoma mansoni [16] = experiment: Antischistosomal activity against Schistosoma mansoni assessed as parasite death at 10 to 50 uM measured after 48 hrs; assay type: functional, organism-based; conditions: dose 10-50 µM
Procedure, shortened: (§5)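 Miracidia hatched from eggs by light exposure in artificial river water, then washed in CBSS. Set up in CBSS with compound, usually 0.5, 2, 5, 10 and 50 µM, in duplicate, with 1% DMSO as negative control. After 48 h at 26°C, dead, fully transformed and partially transformed larvae were counted.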

Schistosoma mansoni [17] = experiment: Antischistosomal activity against Schistosoma mansoni assessed as inhibition of miracidial to sporocyst transformation measured after 48 hrs; assay type: functional, organism-based; conditions: dose 0.5-5 µM, DDE = dose-dependent effect; procedure, shortened: as §5
Schistosoma mansoni [18] = experiment: Antischistosomal activity against juvenile stage of Schistosoma mansoni assessed as increased granularity with reduced movement at 0.156 uM measured after 72 hrs by PI staining based analysis; assay type: functional, organism-based; procedure, shortened: as §4
[19] = Genotoxicity against human TK6 cells assessed as […] in micronuclei formation at 4 uM measured after 24 hrs; assay type: toxicity, cell-based; conditions: tk6, 24 h; procedure, shortened: as §3
TK6 [20] = experiment: Cytotoxicity against human TK6 cells assessed as increase in mitotic arrest at 4 uM measured after 24 hrs; assay type: toxicity, cell-based; conditions: tk6, 24 h
[21] = Drug uptake in cytoplasm of human TK6 cells by fluorescence based analysis; assay type: ADME, subcellular
Procedure, shortened: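 Compound autofluorescence was recorded alongside γH2AX and p53 during imaging flow cytometry of TK6 cells treated for 24 h at 0.5–4 µM and fixed with lysis solution.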

Schistosoma mansoni [22] = experiment: Antischistosomal activity against adult stage of Schistosoma mansoni assessed as inhibition of oviposition at 0.0024 to 10 uM measured after 72 hrs; assay type: functional, organism-based; conditions: dose 0.0095-10 µM, in the assay text read “0.0095 to 10 uM” for “0.0024 to 10 uM”; procedure, shortened: as §2
Schistosoma japonicum [23] = experiment: Antischistosomal activity against adult stage of Schistosoma japonicum assessed as inhibition of parasite motility at 100 nM measured after 48 hrs by microscopic method; assay type: functional, organism-based
Procedure, shortened: (§6)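 Adult males (Egyptian isolate for S. haematobium, hamster-derived; Philippine isolate for S. japonicum, mouse-derived), about 5 per well in Basch 169 medium with antibiotics and 4% FBS, acclimated overnight at 37°C, 5% CO2. Compound added at 100 nM final in DMSO. Shape, density and motility scored by microscope with constrained descriptors at 5, 24, 48 and 72 h. Triplicate, sometimes duplicate.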

Schistosoma japonicum [24] = experiment: Antischistosomal activity against adult stage of Schistosoma japonicum assessed as inhibition of parasite motility at 100 nM measured after 24 to 72 hrs by microscopic method; assay type: functional, organism-based; conditions: time 24-72 hrs; procedure, shortened: as §6
Schistosoma haematobium = experiment: Antischistosomal activity against Schistosoma haematobium assessed as inhibition of parasite movement at 100 nM measured after 24 to 72 hrs by microscopic method; assay type: functional, organism-based; conditions: time 24-72 hrs; procedure, shortened: as §6
Schistosoma japonicum [25] = experiment: Antischistosomal activity against adult stage of Schistosoma japonicum assessed as parasite death at 100 nM measured after 72 hrs by microscopic method; assay type: functional, organism-based; procedure, shortened: as §6
Schistosoma mansoni [26] = experiment: Antischistosomal activity against adult stage of Schistosoma mansoni assessed as inhibition of in vitro laid eggs production at 12.5 uM measured after 72 hrs; assay type: functional, organism-based; procedure, shortened: as §2
Schistosoma mansoni [27] = experiment: Antischistosomal activity against adult stage of Schistosoma mansoni assessed as absence of body/gut movement, plate detachment and severe damage to the tegument at 25 to 50 uM measured after 72 hrs; assay type: functional, organism-based; conditions: dose 25-50 µM; procedure, shortened: as §2
Schistosoma mansoni [28] = experiment: Antischistosomal activity against adult stage of Schistosoma mansoni assessed as cessation of worm motility at 3.15 uM measured after 72 hrs; assay type: functional; procedure, shortened: as §2
Schistosoma mansoni [29] = experiment: Antischistosomal activity against Schistosoma mansoni Puerto-Rican schistosomula assessed as inhibition of parasite motility at 50 uM measured after 72 hrs; assay type: functional, organism-based; procedure, shortened: as §1

EC50 (Schistosoma mansoni [1]): 1.21 µM | EC50 (Schistosoma mansoni [2]): 3.67 µM | EC50 (Schistosoma mansoni [3]): 0.162 µM
SMILES: Brc1ccc(Nc2nc3ccccc3nc2Nc2ccc(Br)cc2)cc1
CC50 at 24 h [4]: 7.12 µM | CC50 at 72 h [5]: 4.64 µM | selectivity ratio at 72 h [6]: 1.9 | selectivity ratio at 72 h [7]: 28.6

Drug uptake [21]: Active
SMILES: O=[N+]([O-])c1ccc2nc(Nc3ccc(Cl)c(Cl)c3)c(Nc3ccc(Cl)c(Cl)c3)nc2c1
Activity (Schistosoma mansoni [8]): Active | Activity (Schistosoma mansoni [9]): Active | Activity [10]: Non-Toxic | Activity (TK6 [11]): Toxic | Activity [12]: Non-Toxic | Activity [13]: Non-Toxic | Activity (Schistosoma mansoni [14]): Active | Activity (Schistosoma mansoni [15]): Active | Activity (Schistosoma mansoni [16]): Active | Activity (Schistosoma mansoni [17]): Dde | Activity (Schistosoma mansoni [18]): Active | Activity [19]: Toxic | Activity (TK6 [20]): Toxic | Activity (Schistosoma mansoni [22]): Active | Activity (Schistosoma japonicum [23]): Active

SMILES: O=[N+]([O-])c1ccc2nc(Nc3cc(C(F)(F)F)ccc3F)c(Nc3cc(C(F)(F)F)ccc3F)nc2c1
Activity (Schistosoma japonicum [24]): Active | Activity (Schistosoma haematobium): Active | Activity (Schistosoma mansoni [22]): Active | Activity (Schistosoma japonicum [25]): Active

SMILES: O=C(C1CCCCC1)N1CC(=O)N2CCc3ccccc3C2C1 (stereo not drawn)
Activity (Schistosoma mansoni [9]): Active | Activity (Schistosoma mansoni [15]): Active | Activity (Schistosoma mansoni [22]): Active

SMILES: O=[N+]([O-])c1ccc2nc(Nc3ccc(C(F)(F)F)cc3)c(Nc3ccc(C(F)(F)F)cc3)nc2c1
Activity (Schistosoma japonicum [24]): Active | Activity (Schistosoma haematobium): Active | Activity (Schistosoma japonicum [25]): Active

SMILES: c1ccc(/N=c2\sc3ccccc3s\c2=N\c2ccccc2)cc1
Activity (Schistosoma mansoni [26]): Active | Activity (Schistosoma mansoni [27]): Active

SMILES: COC(=O)c1ccc(Nc2nc3ccc([N+](=O)[O-])cc3nc2Nc2ccc(C(=O)OC)cc2)cc1
Activity (Schistosoma mansoni [8]): Active

SMILES: O=[N+]([O-])c1ccc2nc(Nc3ccc(Cl)cc3)c(Nc3ccc(Cl)cc3)nc2c1
Activity (Schistosoma japonicum [23]): Active

SMILES: O=[N+]([O-])c1ccc2nc(Nc3cccc(Cl)c3)c(Nc3cccc(Cl)c3)nc2c1
Activity (Schistosoma japonicum [23]): Active

SMILES: O=[N+]([O-])c1ccc2nc(Nc3cccc(C(F)(F)F)c3)c(Nc3cccc(C(F)(F)F)c3)nc2c1
Activity (Schistosoma haematobium): Active | Activity (Schistosoma japonicum [23]): Active

SMILES: Cc1cccc(Nc2nc3ccc([N+](=O)[O-])cc3nc2Nc2cccc(C)c2)c1
Activity (Schistosoma mansoni [8]): Active

SMILES: O=[N+]([O-])c1ccc2nc(Nc3cc(F)cc(C(F)(F)F)c3)c(Nc3cc(F)cc(C(F)(F)F)c3)nc2c1
Activity (Schistosoma mansoni [22]): Active

SMILES: FC(F)(F)c1cccc(Nc2nc3ccccc3nc2Nc2cccc(C(F)(F)F)c2)c1
Activity (Schistosoma mansoni [8]): Active | Activity (Schistosoma mansoni [28]): 100%

SMILES: Cc1ccc(Nc2nc3ccccc3nc2Nc2ccc(C)c(C)c2)cc1C
Activity (Schistosoma mansoni [8]): Active

SMILES: Clc1ccc(Nc2nc3ccc(N4CCCC4)cc3nc2Nc2ccc(Cl)c(Cl)c2)cc1Cl
Activity (Schistosoma mansoni [29]): Active

SMILES: O=[N+]([O-])c1ccc2nc(Nc3ccccc3)c(Nc3ccccc3)nc2c1
Activity (Schistosoma mansoni [8]): Active | Activity (Schistosoma mansoni [28]): 100%
